STAT3 activator = STAT3 signaling activation; U3A cells, IL-6 STAT3-luciferase reporter, luminescence; 100% = signal with IL-6 EC80 alone; 0.91% of 190,000 active; activation (% of control), % at 5.6 µM;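 active = activation above the screen-wide mean of compound activation plus 3 SD, cut at about 130% in these data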
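system = STAT3-luciferase reporter U3A cells | reagent = IL-6 stimulus at 33 ng/mL final | timing = 1 h compound pre-exposure, 6 h IL-6 stimulation, 37 °C | measured by = luminescence | evaluation = % activation versus median of IL-6-stimulated wells | control set = IL-6-only wells as 100% reference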
AHR activator = human AHR activation. 2.5% of 320,000 active. AID 2796. activation, % at 5 µM. AHR-responsive luciferase reporter cells, luminescence. P35869; in the data active = activation above about 47%
ABCB6 inh MLPCN = human ABCB6 transporter inhibition | Q9NP58 | K562-ABCB6 porphyrin accumulation, flow cytometry, 1 h; active compounds read low | fluorescence ratio to DMSO, % at 10 µM | 0.19% of 360,000 active | AID 602162;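 active = fluorescence ratio to DMSO below 75%, the collection mean minus 3 SD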;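 note: signal is porphyrin accumulated inside mitochondria; lower ratio means ABCB6 inhibition with less porphyrin fluorescence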
FXN GAA850 act = frataxin GAA850 promoter activation. HEK293 lucGAA850 FXN promoter luciferase reporter, 24 h; percent of 10 µM SAHA response. activation, % at 6 µM. AID 540364. 0.56% of 360,000 active;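 active = activation above the average of all compounds screened plus 3 SD, cutoff fixed separately per campaign, cut at about 7.5% in these data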
GAA30 FXN cntr = GAA30 FXN promoter activation counter-screen | shares compounds with FXN GAA850 act | HEK293 lucGAA30 FXN promoter luciferase, 24 h; DMSO = 0%, 5 µM ipriflavone = 100% | activation, % at 6 µM | 66% of 1,900 active | AID 588350;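 active = mean activation above the mean of solvent-only control wells plus 3 SD, cut at about 22% in these data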;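 note: counterscreen of GAA850 promoter hits where activity marks nonselective or luminescence artifacts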
FXN GAA850 conf = GAA850 FXN promoter activation confirmation. shares compounds with FXN GAA850 act. HEK293 lucGAA850 FXN promoter luciferase reporter, 24 h; 100% = activation by SAHA. activation, % at 6 µM. 86% of 1,900 active. AID 588351;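 active = mean activation above a set limit taken from the primary screen, cut at about 8% in these data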
Numbers stand for hits; i = inactive; nt = no result given. Most compounds without a hit are left out; they make up all but 3.3% or so of the library.

SMILES	STAT3 activator	AHR activator	ABCB6 inh MLPCN	FXN GAA850 act	GAA30 FXN cntr	FXN GAA850 conf
CCCCn1c(SCc2ccc(Cl)cc2)nc2c1c(=O)[nH]c(=O)n2C	i	i	i	8.9	i	10.1
NC(=O)CC(NC(=O)c1cccc(Br)c1)c1ccc(N2CCC(Br)CC2)c([N+](=O)[O-])c1 (stereo not drawn)	nt	i	i	i	nt	nt
Cc1ccc(S(=O)(=O)N2CCN(S(=O)(=O)c3ccc(C)cc3)C2c2ccccc2)cc1	i	i	i	8.3	i	i
Cc1cccc2cc(CN(C(=O)c3cnccn3)C3CCCCC3)c(Cl)nc12	i	i	i	7.6	i	i
CN(C)S(=O)(=O)c1cccc(C(=O)OCC(=O)NCc2ccc3c(c2)OCO3)c1	i	i	i	i	nt	nt
O=C(CCSCCc1ccccn1)Nc1ccc(Cc2ccncc2)cc1	i	i	i	i	nt	nt
CCOc1ccc2nc(/N=C/c3c(C)[nH]n(-c4ccccc4)c3=O)sc2c1	i	i	i	i	nt	nt
COc1ccc(-c2nc(-c3ccc(O)cc3O)cs2)cc1OC	i	nt	i	8.7	75	36
N#C/C(=C\c1cccs1)C(=O)Nc1nccs1	i	i	i	9.2	106	28
COc1ccc(C(=O)c2ccccc2)c2c(O)ccc(C(=O)c3ccccc3)c12	i	i	i	i	nt	nt
Cc1nc(-c2ccccc2)nc(Cl)c1Cl	i	i	i	i	nt	nt
C=CCSc1nc2nc(C)cc(C)n2n1	i	i	i	i	nt	nt
O=C(Cc1ccc([N+](=O)[O-])cc1)c1c(O)cc(O)cc1O	nt	i	i	i	nt	nt
Clc1ccc(-c2csc(Nc3ccccc3)[n+]2Cc2ccco2)c(Cl)c1	i	nt	i	7.9	82.6	36.5
Cc1cc(=O)oc2cc(NC(=O)c3ccccc3C(=O)O)ccc12	nt	i	i	i	nt	nt
CC(Nc1nc(-c2cccc(Br)c2)cs1)c1nc2cc(Cl)c(N3CCCCC3)cc2n1CCOCCO (stereo not drawn)	nt	i	i	i	nt	nt
CCN(CC)C(=O)/C=C/c1ccc(OC)c(S(=O)(=O)N2CCCCC2)c1	i	i	i	i	nt	nt
Oc1csc(Cc2nc(-c3ccc4ccccc4c3)cs2)n1	163	83	i	10	63	43
O=C(Nc1ccc2nc3ccccc3nc2c1)c1ccccc1	i	i	i	i	nt	nt
CN=C1S/C(=C/c2cn(CC(=O)OC)c3ccccc23)C(=O)N1C	nt	i	i	i	nt	nt
C[C@H](NCCc1ccc(O)cc1)[C@H](O)c1ccc(O)cc1	nt	i	i	i	nt	nt
O=C(Nc1cc2c(cc1Cl)OCCCO2)c1ccccc1	i	i	i	8.8	107	41
Cc1n[nH]c(C)c1CCC(=O)N/N=C/C=C/c1ccccc1	i	i	i	i	nt	nt
CNS(=O)(=O)c1cccc(C(=O)OCC(=O)Nc2ccc(OC)cc2[N+](=O)[O-])c1	i	i	i	i	nt	nt
CCOC(=O)NC(=O)/C(C#N)=C\Nc1sccc1C(=O)OC	i	i	i	i	nt	nt
SMILES	STAT3 activator	AHR activator	ABCB6 inh MLPCN	FXN GAA850 act	GAA30 FXN cntr	FXN GAA850 conf
Cc1cccc(/C=C/C(=O)c2ccc([N+](=O)[O-])o2)c1	nt	i	i	11.3	i	i
Nc1cccc2nc3ccccc3cc12	151.5	i	i	18.6	i	101.3
O=C1c2ccccc2C(c2nnnn2-c2ccc3c(c2)OCCO3)N1Cc1ccco1 (stereo not drawn)	nt	nt	i	nt	nt	nt
N#CC1=C2N=C(N)c3ccccc3N2C2=C(C(=O)CCC2)C1c1ccccc1F (stereo not drawn)	nt	i	i	i	nt	nt
CCCc1cc(C(=O)Nc2cccnc2Cl)no1	i	i	i	i	nt	nt
O=C(O)CNC(=O)CC1S/C(=N/N=C2/NC(=O)CS2)NC1=O (stereo not drawn)	i	i	i	i	nt	nt
N#Cc1c(N)nc(SCc2ccccn2)c(C#N)c1-c1cccs1	i	i	i	20.4	25.9	18.8
COc1ccccc1NC(=O)c1ccc(NS(=O)(=O)c2cccc3cccnc23)cc1	i	i	i	8.6	i	9.8
CCOC(=O)NC(=O)CSc1nc(C)cc(C)c1C#N	i	i	i	8.2	103	30
Cc1cc(C)cc(Cn2cc(CN3CC(N4CCN(C)CC4)CS3(=O)=O)nn2)c1 (stereo not drawn)	nt	nt	i	nt	nt	nt
CC[C@@]12C(=O)N(c3cccc(C)c3)C(=O)N1[C@H](c1ccc(OC)cc1)[C@@H]1C(=O)N(C(C)(C)C)C(=O)[C@@H]12	nt	i	i	12	29	20
CC(=O)NCCc1nc2cc(NC(=O)c3ccc([N+](=O)[O-])cc3)ccc2n1C	nt	nt	i	i	nt	nt
CCOC(=O)C1(C)CCN1C(=O)c1ccc(C)cc1 (stereo not drawn)	nt	nt	i	i	nt	nt
O=S(=O)(NCCO)c1cccc2cccnc12	i	i	i	14.3	i	i
Oc1ccc(/C=N\Nc2nncc(-c3ccccc3)n2)cc1	nt	i	i	8.7	40	18
O=C(COc1ccccc1)Nc1ccccc1C(=O)NCc1ccco1	i	i	i	8.4	40.9	16.0
CCOC(=O)c1ccc(-n2cccc2/C=C2\NC(=O)NC2=O)cc1	nt	i	i	i	nt	nt
COc1ccc2[nH]c3c(C)c4ccncc4c(C)c3c2c1	nt	i	i	12	i	64
Cc1ccnc(NC(=O)C2CCCN(S(=O)(=O)c3ccc4[nH]c(=O)ccc4c3)C2)c1 (stereo not drawn)	nt	i	i	i	nt	nt
Cc1ccc(C(C)C)c(OCC(=O)NN=C2CCCC(=O)C2)c1	nt	i	i	i	nt	nt
CCOc1cc(/C=N/NC(=O)c2ccccc2-n2cccc2)ccc1O	nt	i	i	i	nt	nt
COC(=O)[C@]1(C)N[C@H](CN(C)C(=O)Nc2ccccc2)[C@@H]2C(=O)N(Cc3ccccc3)C(=O)[C@@H]21	nt	i	i	9.4	22	9.8
S=C(c1ccc(-c2ccccc2Cl)o1)N1CCCCC1	i	i	i	8.6	112.8	39.2
C=CCOc1ccc(/C=C/C(=O)OCC(=O)N2CCC(c3ccccc3)=N2)cc1	nt	i	i	i	nt	nt
O=C(c1ccc(-c2ccc([N+](=O)[O-])cc2)o1)N1CCCCC1	i	i	i	8.5	125	44
SMILES	STAT3 activator	AHR activator	ABCB6 inh MLPCN	FXN GAA850 act	GAA30 FXN cntr	FXN GAA850 conf
Cc1cc(O)c(NC(=O)c2cccc([N+](=O)[O-])c2)cc1C	nt	i	i	7.6	91	31
COc1ccc(OC)c(NC(=O)C2(C)CCN2CCc2ccccc2)c1 (stereo not drawn)	nt	nt	i	i	nt	nt
COCCNc1nnc(SC(C)C(=O)Nc2ccc(-c3nc4ccc(C)cc4s3)cc2)s1 (stereo not drawn)	i	i	i	8.8	74	29
COc1ccc(C2=Nn3c(nnc3-c3ccco3)SC2)cc1OC	i	i	i	10	37	20
Cc1ccc(OCCSc2nc(N)cc(N)n2)cc1	i	i	i	9.1	110	37
COc1ccc(/C=C/C2=NNC(=O)CC2)cc1	i	i	i	7.7	83	32
O=C(Oc1ccccc1/C=C\C(=O)c1cc2ccccc2o1)c1cccc(F)c1	i	70.0	i	8.9	40.3	20.0

From PubChem
